Laboratory results as given in ChEMBL document CHEMBL1130351, “Nonclassical 2,4-diamino-5-aryl-6-ethylpyrimidine antifolates: activity as inhibitors of dihydrofolate reductase from Pneumocystis carinii and Toxoplasma gondii and as antitumor agents” (J Med Chem, 1997).

Columns and labels:
[1] = tested on: Mus musculus; assay: Number of M5076 reticulum cell sarcoma bearing mice survived among the tested (5) on day 24 after treating with compound dose of 12.5 mg/Kg/day; assay type: functional
Method in brief: (§1)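 BDF1 female mice in groups of 5 received 10^6 M5076 cells im into the left leg on day 0. Drug was dissolved in 10-20% DMSO in arachis oil and given ip daily on days 1-17; controls got vehicle only. Tumor volumes were measured on days 12, 16, 20 and 24. T/C = test/control tumor volume ×100.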

[2] = tested on: Mus musculus; assay: Antitumor activity expressed as a ratio of tumor volumes of test (T) animals compared to control (C) animals(100) at a dose of 12.5 mg/kg/day; assay type: functional; method in brief: as §1
[3] = target: T1, Bifunctional dihydrofolate reductase-thymidylate synthase (Toxoplasma gondii, UniProt Q07422); assay: Inhibitory activity against Dihydrofolate reductase from Toxoplasma gondii was evaluated using 90 uM dihydrofolic acid as substrate
T1 sequence (Q07422 whole entry): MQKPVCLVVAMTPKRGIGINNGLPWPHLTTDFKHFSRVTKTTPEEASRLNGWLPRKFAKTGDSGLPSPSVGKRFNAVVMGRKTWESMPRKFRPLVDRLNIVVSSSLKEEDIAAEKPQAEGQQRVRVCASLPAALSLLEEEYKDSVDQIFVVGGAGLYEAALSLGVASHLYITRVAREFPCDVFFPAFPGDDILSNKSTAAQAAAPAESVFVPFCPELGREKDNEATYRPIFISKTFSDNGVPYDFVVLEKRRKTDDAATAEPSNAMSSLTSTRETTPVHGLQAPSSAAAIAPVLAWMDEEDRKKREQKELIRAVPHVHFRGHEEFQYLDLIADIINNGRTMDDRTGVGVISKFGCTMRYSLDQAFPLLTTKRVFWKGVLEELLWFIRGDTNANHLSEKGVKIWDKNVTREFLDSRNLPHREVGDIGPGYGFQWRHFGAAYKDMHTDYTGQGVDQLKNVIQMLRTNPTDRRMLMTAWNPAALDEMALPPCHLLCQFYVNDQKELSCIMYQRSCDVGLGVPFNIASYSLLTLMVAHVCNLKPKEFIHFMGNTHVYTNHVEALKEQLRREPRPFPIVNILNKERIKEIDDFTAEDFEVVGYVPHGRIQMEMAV

[4] = tested on: Mus musculus; assay: Number of M5076 reticulum cell sarcoma bearing mice survived among the tested (5) on day 24 after treating with compound dose of 25 mg/Kg/day; assay type: functional; method in brief: as §1
[5] = tested on: Mus musculus; assay: Antitumor activity expressed as a ratio of tumor volumes of test (T) animals compared to control (C) animals(100) at a dose of 25 mg/kg/day; assay type: functional; method in brief: as §1
[6] = tested on: Mus musculus; assay: Antitumor activity expressed as a ratio of tumor volumes of test (T) animals compared to control (C) animals(100) at a dose of 3.125 mg/kg/day; assay type: functional; method in brief: as §1
[7] = tested on: Mus musculus; assay: Number of M5076 reticulum cell sarcoma bearing mice survived among the tested (5) on day 24 after treating with compound dose of 3.125 mg/Kg/day; assay type: functional; method in brief: as §1

CCc1nc(N)nc(N)c1-c1ccc(N(C)Cc2ccc(C(=O)NC)cc2)c([N+](=O)[O-])c1
Survivors [1]: 5 | T/C [2]: 15% | IC50 [3]: 7.4 nM

CCc1nc(N)nc(N)c1-c1ccc(NCc2ccc(C(=O)N3CCCCC3)cc2)c([N+](=O)[O-])c1
IC50 [3]: 140 nM

CCc1nc(N)nc(N)c1-c1ccc(NCc2ccccc2)c([N+](=O)[O-])c1
IC50 [3]: 19 nM

CCOC(=O)CCC(NC(=O)c1ccc(CNc2ccc(-c3c(N)nc(N)nc3CC)cc2[N+](=O)[O-])cc1)C(=O)OCC (stereo not drawn)
IC50 [3]: 7.1 nM

CCc1nc(N)nc(N)c1-c1ccc(NCc2ccc(C3OCCO3)cc2)c([N+](=O)[O-])c1
IC50 [3]: 15 nM

CCc1nc(N)nc(N)c1-c1ccc(N(C)Cc2ccccc2)c([N+](=O)[O-])c1
Survivors [4]: 5 | T/C [5]: 37%

CCc1nc(N)nc(N)c1-c1ccc(NCc2ccc(C(=O)O)cc2)c([N+](=O)[O-])c1
IC50 [3]: 1.8 nM

CCc1nc(N)nc(N)c1-c1ccc(NCc2ccc(C(=O)NC)cc2)c([N+](=O)[O-])c1
IC50 [3]: 4.3 nM

CN(Cc1cnc2nc(N)nc(N)c2n1)c1ccc(C(=O)N[C@@H](CCC(=O)O)C(=O)O)cc1 [METHOTREXATE]
T/C [6]: 92% | Survivors [7]: 5

CCc1nc(N)nc(N)c1-c1ccc(NCc2ccc(C(=O)N(C)C)cc2)c([N+](=O)[O-])c1
IC50 [3]: 7.9 nM

CCc1nc(N)nc(N)c1-c1ccc(NCc2ccc(C(N)=O)cc2)c([N+](=O)[O-])c1
IC50 [3]: 3.7 nM

CCc1nc(N)nc(N)c1-c1ccc(NCc2ccc(S(N)(=O)=O)cc2)c([N+](=O)[O-])c1
IC50 [3]: 5.8 nM

CCc1nc(N)nc(N)c1-c1ccc(N(C)Cc2ccc(C3=NC(C)(C)CO3)cc2)c([N+](=O)[O-])c1
IC50 [3]: 14 nM

CCc1nc(N)nc(N)c1-c1ccc(NCc2ccc(C(=O)NC(CCC(=O)O)C(=O)O)cc2)c([N+](=O)[O-])c1 (stereo not drawn)
IC50 [3]: 6.2 nM

Cc1nc(N)nc(N)c1-c1ccc(Cl)c(Cl)c1 [METOPRINE]
T/C [6]: <8% | Survivors [7]: 1

CCc1nc(N)nc(N)c1-c1ccc(N(C)Cc2ccc(C(=O)O)cc2)c([N+](=O)[O-])c1
Survivors [1]: 5 | T/C [2]: 100% | IC50 [3]: 3.1 nM
